According to ChEMBL document CHEMBL4184106, “Discovering alkylamide derivatives of bexarotene as new therapeutic agents against triple-negative breast cancer” (Bioorg Med Chem Lett, 2018):
Active and inactive are the calls of the source. No cut-off for these calls is given here.

Experiments:
MCF7 [1] = experiment: Inhibition of mammosphere formation in human MCF7 cells assessed as ratio of C-Myc to beta actin level at 5 uM by Western blot analysis (Rvb= 1); assay type: functional
Summary of the method: (§1)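 Post-treatment cell lysates were probed by Western blot for CSC markers, with β-actin as the loading control. Band densitometry was normalized to DMSO-treated samples.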

MCF7 [2] = experiment: Cytotoxicity against human MCF7 cells assessed as reduction in cell viability at 5 uM by MTT assay; assay type: functional
MDA-MB-231 [3] = experiment: Cytotoxicity against human MDA-MB-231 cells assessed as reduction in cell viability at 5 uM by MTT assay; assay type: functional
BT-549 [4] = experiment: Cytotoxicity against human BT549 cells assessed as reduction in cell viability at 5 uM by MTT assay; assay type: functional
MDA-MB-231 [5] = experiment: Cytotoxicity against human MDA-MB-231 cells assessed as reduction in cell viability by MTT assay; assay type: functional, cell-based
BT-549 [6] = experiment: Cytotoxicity against human BT549 cells assessed as reduction in cell viability by MTT assay; assay type: functional, cell-based
MCF-10A [7] = experiment: Cytotoxicity against human MCF10A cells assessed as reduction in cell viability by MTT assay; assay type: cell-based
MDA-MB-231 [8] = experiment: Induction of apoptosis in human MDA-MB-231 cells assessed as ratio of cleaved caspase-3 to beta-actin level at 5 uM by western blot analysis (reference value: 1); assay type: functional
BT-549 [9] = experiment: Induction of apoptosis in human BT549 cells assessed as ratio of cleaved caspase-3 to beta-actin level at 5 uM by western blot analysis (reference value: 1); assay type: functional
MCF-10A [10] = experiment: Induction of apoptosis in human MCF10A cells assessed as ratio of cleaved caspase-3 to beta-actin level at 5 uM by western blot analysis (reference value: 1); assay type: cell-based
MCF7 [11] = experiment: Induction of apoptosis in human MCF7 cells assessed as ratio of cleaved caspase-3 to beta-actin level at 5 uM by western blot analysis (reference value: 1); assay type: functional
MDA-MB-231 [12] = experiment: Induction of apoptosis in human MDA-MB-231 cells assessed as ratio of cleaved caspase-8 to beta-actin level at 5 uM by western blot analysis (reference value: 1); assay type: functional
BT-549 [13] = experiment: Induction of apoptosis in human BT549 cells assessed as ratio of cleaved caspase-8 to beta-actin level at 5 uM by western blot analysis (reference value: 1); assay type: functional
MCF-10A [14] = experiment: Induction of apoptosis in human MCF10A cells assessed as ratio of cleaved caspase-8 to beta-actin level at 5 uM by western blot analysis (reference value: 1); assay type: cell-based
MCF7 [15] = experiment: Induction of apoptosis in human MCF7 cells assessed as ratio of cleaved caspase-8 to beta-actin level at 5 uM by western blot analysis (reference value: 1); assay type: functional
MDA-MB-231 [16] = experiment: Induction of apoptosis in human MDA-MB-231 cells assessed as ratio of cleaved caspase-9 to beta-actin level at 5 uM by western blot analysis (reference value: 1); assay type: functional
BT-549 [17] = experiment: Induction of apoptosis in human BT549 cells assessed as ratio of cleaved caspase-9 to beta-actin level at 5 uM by western blot analysis (reference value: 1); assay type: functional
MCF-10A [18] = experiment: Induction of apoptosis in human MCF10A cells assessed as ratio of cleaved caspase-9 to beta-actin level at 5 uM by western blot analysis (reference value: 1); assay type: cell-based
MCF7 [19] = experiment: Induction of apoptosis in human MCF7 cells assessed as ratio of cleaved caspase-9 to beta-actin level at 5 uM by western blot analysis (reference value: 1); assay type: functional
MCF7 [20] = experiment: Inhibition of colony formation in human MCF7 cells at 5 uM supplemented with fresh medium containing compound every 3 to 4 days for 7 days by crystal violet staining based adherent cell colony-forming assay; assay type: functional
Summary of the method: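 MCF-7 cells were plated for adherent colony formation and treated for 7 days. Colonies were counted at the end of treatment and normalized to untreated samples.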

MDA-MB-231 [21] = experiment: Inhibition of colony formation in human MDA-MB-231 cells at 2 uM supplemented with fresh medium containing compound every 3 days for 10 days by microscopic method based soft agar colony formation assay relative to control; assay type: functional
MDA-MB-231 [22] = experiment: Anti-migratory activity against human MDA-MB-231 cells assessed as reduction in wound closure at 2 uM up to 24 hrs by wound-healing assay; assay type: functional, cell-based
Summary of the method: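 MDA-MB-231 monolayer was scratched to make a wound gap. Cells were treated alongside a DMSO vehicle control, and migration into the gap was imaged at 24 h.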

MCF7 [23] = experiment: Inhibition of mammosphere formation in human MCF7 cells at 2 uM after 7 days by microscopic method; assay type: functional, cell-based
Summary of the method: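 MCF-7 cells were grown under mammosphere-forming conditions with compound. Spheres 60 μm or larger were counted for quantitation.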

MCF7 [24] = experiment: Down regulation of c-Myc expression in human MCF7 cells at 5 uM by Western blot analysis; assay type: functional
Summary of the method: (§2)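 MCF-7 cells were treated and lysates probed by Western blot for CSC-related markers, with β-actin as loading control. Band densitometry was normalized to DMSO-treated samples.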

MCF7 [25] = experiment: Down regulation of KLF4 expression in human MCF7 cells at 5 uM by Western blot analysis; assay type: functional; summary of the method: as §2
MCF7 [26] = experiment: Down regulation of Nanog expression in human MCF7 cells at 5 uM by Western blot analysis; assay type: functional; summary of the method: as §2
MCF7 [27] = experiment: Down regulation of Oct4A expression in human MCF7 cells at 5 uM by Western blot analysis; assay type: functional; summary of the method: as §2
MDA-MB-231 [28] = experiment: Down regulation of KLF4 expression in human MDA-MB-231 cells at 5 uM by Western blot analysis; assay type: functional
MCF7 [29] = experiment: Inhibition of mammosphere formation in human MCF7 cells assessed as ratio of KLF4 to beta actin level at 5 uM by Western blot analysis (Rvb= 1); assay type: functional; summary of the method: as §1
MCF7 [30] = experiment: Inhibition of mammosphere formation in human MCF7 cells assessed as ratio of Nanog to beta actin level at 5 uM by Western blot analysis (Rvb= 1); assay type: functional; summary of the method: as §1
MCF7 [31] = experiment: Inhibition of mammosphere formation in human MCF7 cells assessed as ratio of Oct4A to beta actin level at 5 uM by Western blot analysis (Rvb= 1); assay type: functional; summary of the method: as §1
MCF7 [32] = experiment: Inhibition of mammosphere formation in human MCF7 cells assessed as ratio of Sox2 to beta actin level at 5 uM by Western blot analysis (Rvb= 1); assay type: functional; summary of the method: as §1
MDA-MB-231 [33] = experiment: Inhibition of mammosphere formation in human MDA-MB-231 cells assessed as ratio of C-Myc to beta actin level at 5 uM by Western blot analysis (Rvb= 1); assay type: functional; summary of the method: as §1
MDA-MB-231 [34] = experiment: Inhibition of mammosphere formation in human MDA-MB-231 cells assessed as ratio of KLF4 to beta actin level at 5 uM by Western blot analysis (Rvb= 1); assay type: functional; summary of the method: as §1
BT-549 [35] = experiment: Inhibition of mammosphere formation in human BT549 cells assessed as ratio of C-Myc to beta actin level at 5 uM by Western blot analysis (Rvb= 1); assay type: functional
BT-549 [36] = experiment: Inhibition of mammosphere formation in human BT549 cells assessed as ratio of KLF4 to beta actin level at 5 uM by Western blot analysis (Rvb= 1); assay type: functional
MDA-MB-231 [37] = experiment: Effect on epithelial-mesenchymal transition in human MDA-MB-231 cells assessed as ratio of E-cadherin to beta-actin level at 5 uM by Western blot analysis (reference value: 1); assay type: functional
MDA-MB-231 [38] = experiment: Effect on epithelial-mesenchymal transition in human MDA-MB-231 cells assessed as ratio of vimentin to beta-actin level at 5 uM by Western blot analysis (reference value: 1); assay type: functional
MDA-MB-231 [39] = experiment: Effect on epithelial-mesenchymal transition in human MDA-MB-231 cells assessed as ratio of slug to beta-actin level at 5 uM by Western blot analysis (reference value: 1); assay type: functional
BT-549 [40] = experiment: Effect on epithelial-mesenchymal transition in human BT549 cells assessed as ratio of E-cadherin to beta-actin level at 5 uM by Western blot analysis (reference value: 1); assay type: functional
BT-549 [41] = experiment: Effect on epithelial-mesenchymal transition in human BT549 cells assessed as ratio of vimentin to beta-actin level at 5 uM by Western blot analysis (reference value: 1); assay type: functional
BT-549 [42] = experiment: Effect on epithelial-mesenchymal transition in human BT549 cells assessed as ratio of slug to beta-actin level at 5 uM by Western blot analysis (reference value: 1); assay type: functional

## C=C(c1ccc(C(=O)NCCN(CC)CC)cc1)c1cc2c(cc1C)C(C)(C)CCC2(C)C
MCF7 [1]
  Ratio: 0.7
MCF7 [2]
  Activity: 40%
MDA-MB-231 [3]
  Activity: 60%
BT-549 [4]
  Activity: 60%
MDA-MB-231 [5]
  EC50: < 10 µM
BT-549 [6]
  EC50: < 10 µM
MCF-10A [7]
  Activity: Non-Toxic
MDA-MB-231 [8]
  Ratio: 1.3
BT-549 [9]
  Ratio: 2.6
MCF-10A [10]
  Ratio: 1.1
MCF7 [11]
  Ratio: 0.9
MDA-MB-231 [12]
  Ratio: 1.5
BT-549 [13]
  Ratio: 2.1
MCF-10A [14]
  Ratio: 1
MCF7 [15]
  Ratio: 1
MDA-MB-231 [16]
  Ratio: 2.5
BT-549 [17]
  Ratio: 2.3
MCF-10A [18]
  Ratio: 1
MCF7 [19]
  Ratio: 1
MCF7 [20]
  inhibition (INH): 80%
MDA-MB-231 [21]
  inhibition (INH): 90%
MDA-MB-231 [22]
  Activity: Active
MCF7 [23]
  inhibition: Active
MCF7 [24]
  Activity: 10 - 30%
MCF7 [25]
  Activity: 10 - 30%
MCF7 [26]
  Activity: 20%
MCF7 [27]
  Activity: 50%
MDA-MB-231 [28]
  Activity: 50%
MCF7 [29]
  Ratio: 0.9
MCF7 [30]
  Ratio: 0.8
MCF7 [31]
  Ratio: 0.5
MCF7 [32]
  Ratio: 0.9
MDA-MB-231 [33]
  Ratio: 0.9
MDA-MB-231 [34]
  Ratio: 0.5
BT-549 [35]
  Ratio: 0.9
BT-549 [36]
  Ratio: 0.5
MDA-MB-231 [37]
  Ratio: 1.9
MDA-MB-231 [38]
  Ratio: 0.4
MDA-MB-231 [39]
  Ratio: 0.9
BT-549 [40]
  Ratio: 2.4
BT-549 [41]
  Ratio: 0.4
BT-549 [42]
  Ratio: 0.4
